# Only a selection was taken, and hits are over-represented in it overall.
# L major viab – reduces viability of Leishmania major promastigotes; 9% of 200,000 active; resazurin fluorescence viability; inhibition, % at 10 µM; AID 1063; in the data active = inhibition above about 50%;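 note: promastigotes grown with compound for 44 hours at 28 °C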
# MDM2 E3 inh – blocks human Mdm2 ubiquitin ligase activity | Q00987 | cell-based MDM2 ubiquitination luciferase reporter, 2 h; 0 = plate control, 100 = twice control, blank-subtracted | signal enhancement, % at 5 µM | 0.11% of 210,000 active;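 active = signal enhancement of 30% or more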;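 note: luminescence tracks abundance of the self-degrading MDM2-luciferase fusion protein; higher signal means inhibition of MDM2 E3 ligase activity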
#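 Material: Stable MDM2–luciferase fusion reporter cells | Amount: 2000 cells seeded into each well | Dosing: One concentration, 5 µM, with 0.2% DMSO | Incubation: 4 h cell settling then 2 h compound exposure, 37 °C | Measured by: Luciferase luminescence | Read-out basis: % enhancement relative to plate controls after blank subtraction | Benchmarks: Control and blank well means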
# S1P4 antag – antagonists of human S1P4 receptor; O95977; S1P4-expressing cells, antagonist mode, reporter read-out; inhibition, % at 4.98 µM; 0.26% of 220,000 active; AID 1510; in the data active = inhibition above about 29%;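 note: 0% = wells stimulated with agonist and 100% = vehicle wells without agonist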
# S1P3 antagonist – S1P3 (human) receptor antagonism. 0.27% of 170,000 active. CHO S1P3 NFAT-BLA reporter, FRET fluorescence, antagonist mode. inhibition, % at 4.98 µM;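 active = inhibition above the plate cutoff, the mean inhibition of test wells on that plate plus 3 SD, cut at about 28% in these data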;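 note: cells challenged with S1P at its EC80 of 0.8 µM; blue over green emission ratio from cleaved BLA substrate after 4 h stimulation; 0% = S1P-stimulated wells and 100% = unstimulated DMSO-only wells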
# Target sequence (Q99500 whole entry, looked up): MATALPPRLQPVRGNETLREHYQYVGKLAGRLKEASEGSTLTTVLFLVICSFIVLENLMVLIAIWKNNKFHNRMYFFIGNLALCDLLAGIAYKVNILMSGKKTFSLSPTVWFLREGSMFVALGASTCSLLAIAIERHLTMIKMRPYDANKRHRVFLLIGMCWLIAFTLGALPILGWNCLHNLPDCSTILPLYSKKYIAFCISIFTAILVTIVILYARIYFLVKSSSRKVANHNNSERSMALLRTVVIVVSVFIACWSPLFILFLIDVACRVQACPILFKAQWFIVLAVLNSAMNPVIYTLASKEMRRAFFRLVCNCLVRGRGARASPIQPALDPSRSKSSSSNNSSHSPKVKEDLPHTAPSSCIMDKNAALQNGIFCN
# S1P4 agonist – agonists of human S1P4 receptor. S1P4-expressing cell line, agonist reporter assay. activation, % at 4.98 µM. 0.35% of 220,000 active; in the data active = activation above about 11%;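 note: 0% = DMSO vehicle and 100% = reference agonist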
# * = called active by the depositor; / = no result shown.
SMILES,L major viab,MDM2 E3 inh,S1P4 antag,S1P3 antagonist,S1P4 agonist
CCCSc1ccc(-c2nn(-c3ccccc3)cc2/C=C(/C#N)C(=O)NCCCOC)cc1,86*,4,2,-4,0
Cc1ccc(-c2nnn(CC(=O)N(c3ccccc3F)C(C(=O)NCC3CCCO3)c3c[nH]c4ccccc34)n2)cc1 (stereo unspecified),88*,-11,-24,/,2
COc1ccc(CC(C)N2CCN(Cc3ccccc3)CC2)c(OC)c1 (stereo unspecified),95*,-10,-13,26,0
O=C(NCC1CCCO1)c1ccc2c(=O)n(CC3CCCO3)c(SCC(=O)N3CCCC3)nc2c1 (stereo unspecified),3,1,-2,-1,1
Cc1cccc(C)c1OCc1nnc(NC(=O)CSc2ccc(Cl)cc2)s1,59*,-4,-20,-2,0
COc1ccc(/C=C\C(=O)c2c(O)ccc3c(C)cc(=O)oc23)cc1,100*,-1,2,/,0
Cc1ccc(C(=O)C[n+]2ccc(Cc3ccccc3)cc2)cc1,86*,-8,-14,-31,0
C1=CCC(CN2CCN(C3CCCCCC3)CC2)CC1 (stereo unspecified),90*,-62,-10,-12,3
C=C(C)Cn1c(NCCOC)nc2c1c(=O)[nH]c(=O)n2C,-5,-13,2,/,-3
C/C(N)=C(/C#N)C(=O)COC(=O)c1ccccc1Oc1ccccc1,29,-30,-3,-16,-1
O=C(Nc1cccc(F)c1)c1ccc(Br)o1,68*,/,6,-17,-1
COc1ccccc1C(=O)N/C(=N/c1nc(C)cc(C)n1)Nc1ccccc1,/,-1,4,-4,0
N#C/C(=C/c1cn(-c2ccccc2)nc1-c1cccc(OCc2ccccc2)c1)C(=O)NCCCn1ccnc1,100*,-3,-6,-4,-3
Clc1cc(Br)ccc1OCCCn1ccnc1,97*,-6,-21,-18,1
COC(=O)c1ccc(NC(=O)CN2CCN(c3ccccn3)CC2)cc1,-2,-25,-3,-19,-2
c1ccc(Nc2nc(N3CCCC3)nc(N3CCCC3)n2)cc1,38,-4,-3,/,2
CCCC(=O)Nc1cccc(C(=O)Nc2ccccc2OCC)c1,13,-17,-17,7,3
O=C(c1cc(-c2ccccn2)nc2c(Cl)cccc12)N1CCN(C(=O)C2CCCO2)CC1 (stereo unspecified),8,0,1,-10,0
COc1cc2cc(CN(Cc3cccs3)C(=S)Nc3ccccc3)c(=O)[nH]c2cc1OC,81*,-12,-1,-3,3
O=C(Nc1ncc(Cc2cccc(Cl)c2)s1)c1cccs1,84*,/,-10,/,3
Cc1ccc(/C=C2\C(=O)ON=C2c2ccccc2)o1,0,-24,-28,-17,2
COC(=O)C1=C(C(=O)OC)C2C(C)=CC(C)=CN2C(C(=O)OC)=C1C(=O)OC (stereo unspecified),-5,-6,-16,-7,1
CCOC(=O)CNC(=O)CSc1nnc(SCC(=O)NCC(=O)OCC)s1,-7,-16,-23,-10,-2
COc1ccccc1C(=O)N1CCN(C2CCN(Cc3ccccc3)CC2)CC1,91*,-17,-6,-42,-1
CCC(=O)Nc1ccc(S(=O)(=O)Nc2ccc(Cl)nn2)cc1,48,-10,-18,-1,1
SMILES,L major viab,MDM2 E3 inh,S1P4 antag,S1P3 antagonist,S1P4 agonist
CCCN(CCC)S(=O)(=O)c1ccc(C(=O)Nc2nnc(-c3cccc(OC)c3)o2)cc1,98*,1,-13,17,1
COC(=O)c1[nH]c2ccccc2c1NC(=O)CN1CCN(C/C=C/c2ccccc2)CC1,64*,-14,-10,-13,0
Cc1ccsc1/C=C/C1=Cc2c(sc(NC(=O)CSc3n[nH]c(N)n3)c2C#N)C(C)(C)C1,100*,-6,14,/,2
COc1ccc(/C=C/C(=O)c2c(O)ccc3c(C)cc(=O)oc23)cc1,88*,-10,0,-7,0
COC1CCCN(Cc2cn(C)nc2-c2ccc(Oc3ccccc3)cc2)C1 (stereo unspecified),73*,-6,0,8,0
N#Cc1c(Cl)cccc1-n1ccnc1,-3,-6,1,/,1
CC(=O)c1c(C)[nH]c(C(=O)OC(C)C(=O)Nc2cc(S(=O)(=O)N3CCCCC3)ccc2Cl)c1C (stereo unspecified),34,7,0,-4,0
O=C(CCC(=O)N1CCN(S(=O)(=O)c2ccc(Cl)cc2)CC1)Nc1ccc2ccccc2c1,81*,-4,5,-2,-1
Cc1ccc(SCC(=O)Nc2cccc(NC(=O)c3ccco3)c2)cc1,77*,-15,-3,/,1
